In PMC7383892 (Epilepsia, 2020):
Entries after “also recorded” stand apart in the source; their conditions may differ. Like-named read-outs stand apart in the source and are kept apart here. Marks after values point to notes of the source that are not given here.

Experiments:
[1] = system: photosensitive epilepsy; settings: cited from earlier work
[2] = system: Lennox–Gastaut syndrome; settings: stable dosages over a 3-year period; cited from earlier work
[3] = molecular target: C isoform of SV2 proteins; settings: cited from earlier work
[4] = molecular target: human recombinant GABAA receptor α3β2γ2 (Homo sapiens, UniProt P18507+P34903); assay: Two-electrode voltage clamp in Xenopus oocytes, α3β2γ2; assay type: cell-based; settings: for Function relative efficacy, normalized toward chlordiazepoxide (10 µmol/L): Padsevonil 10 µmol/L, GABA EC20, TEVC, α3β2γ2
[5] = system: treatment-resistant focal epilepsy; settings: Phase IIa proof-of-concept trial; cited from earlier work
[6] = system: PTZ-induced clonic seizures; settings: repeated = twice daily for 4 consecutive days; cited from earlier work
[7] = molecular target: recombinant GABAARs, benzodiazepine (BZD) binding site; settings: cited from earlier work
[8] = molecular target: human recombinant GABAA receptor α1β2γ2 (Homo sapiens, UniProt P14867+P18507); assay: Two-electrode voltage clamp in Xenopus oocytes, α1β2γ2; assay type: cell-based; settings: for Function relative efficacy, normalized toward chlordiazepoxide (10 µmol/L): Padsevonil 10 µmol/L, GABA EC20, TEVC, α1β2γ2
[9] = molecular target: recombinant human GABAARs (α1β2γ2) (Homo sapiens, UniProt P14867+P18507); assay type: cell-based; settings: for Function relative efficacy, normalized toward zolpidem (1 µmol/L): Padsevonil 10 µmol/L; for Cl− currents evoked in the absence of GABA: no GABA, concentrations up to 30 µmol/L
[10] = molecular target: human recombinant GABAA receptor α4β2γ2 (Homo sapiens, UniProt P18507+P48169); assay: Two-electrode voltage clamp in Xenopus oocytes, α4β2γ2; assay type: cell-based; settings: TEVC; for Potentiation of the GABA (EC20) response on α4β2γ2 receptors: oocytes, Padsevonil 10 and 30 µmol/L, Ro 15-4513 1 µmol/L
Outline: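 Human recombinant receptors expressed in Xenopus oocytes; automated two-electrode voltage clamp at −60 mV in frog Ringer (115 mM NaCl, 2.5 mM KCl, 1.8 mM CaCl₂, 10 mM HEPES, pH 7.2). Two 20 s GABA (EC₂₀) control applications 6 min apart; test compound pre-incubated 6 min, then co-applied with GABA for 20 s. Potentiation is I(GABA+drug)/I(GABA); EC50 from sigmoidal nonlinear fit.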

[11] = system: SV2A; settings: cited from earlier work
[12] = molecular target: B isoform of SV2 proteins; settings: cited from earlier work
[13] = system: BZD site of GABAARs; settings: cited from earlier work
[14] = molecular target: human recombinant GABAA receptor α2β2γ2 (Homo sapiens, UniProt P18507+P47869); assay: Two-electrode voltage clamp in Xenopus oocytes, α2β2γ2; assay type: cell-based; settings: for Function relative efficacy, normalized toward chlordiazepoxide (10 µmol/L): Padsevonil 10 µmol/L, GABA EC20, TEVC, α2β2γ2
[15] = molecular target: human recombinant GABAA receptor α5β2γ2 (Homo sapiens, UniProt P18507+P31644); assay: Two-electrode voltage clamp in Xenopus oocytes, α5β2γ2; assay type: cell-based; settings: for Function relative efficacy, normalized toward chlordiazepoxide (10 µmol/L): Padsevonil 10 µmol/L, GABA EC20, TEVC, α5β2γ2
Outline: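 Human α5β2γ2 receptors expressed in oocytes. GABA (EC₂₀) was applied twice for 20 s, 6 min apart, as control. Test compound (1 nmol/L–30 µmol/L) was preincubated 6 min, then co-applied with GABA for 20 s. EC₅₀ came from a sigmoidal fit of data normalized to maximal potentiation. Efficacy at 10 µmol/L was normalized to chlordiazepoxide 10 µmol/L. Mean ± SEM, n = 6–26.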

[16] = system: native GABAARs in cultured rat primary cortical neurons; assay type: cell-based; settings: manual patch clamp, rat primary neuronal cultures, GABA at EC20 as printed
[17] = system: SV2A; settings: cited from earlier work; remark: listed apart in the source

Sequence of human recombinant GABAA receptor α3β2γ2 (P34903 29-492): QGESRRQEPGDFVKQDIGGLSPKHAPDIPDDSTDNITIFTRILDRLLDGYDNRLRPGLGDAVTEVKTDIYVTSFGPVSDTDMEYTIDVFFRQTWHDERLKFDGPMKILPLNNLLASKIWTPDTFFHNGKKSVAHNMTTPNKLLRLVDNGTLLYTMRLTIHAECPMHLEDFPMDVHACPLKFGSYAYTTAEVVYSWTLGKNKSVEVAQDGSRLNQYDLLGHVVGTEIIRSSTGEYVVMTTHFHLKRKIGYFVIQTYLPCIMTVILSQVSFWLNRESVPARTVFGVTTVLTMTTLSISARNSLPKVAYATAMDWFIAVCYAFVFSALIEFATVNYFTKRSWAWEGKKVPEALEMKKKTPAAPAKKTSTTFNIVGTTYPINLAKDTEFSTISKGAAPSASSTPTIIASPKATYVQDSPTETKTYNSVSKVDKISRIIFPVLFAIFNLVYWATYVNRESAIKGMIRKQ
Sequence of human recombinant GABAA receptor α3β2γ2 (P47870 25-512 partner limits assumed): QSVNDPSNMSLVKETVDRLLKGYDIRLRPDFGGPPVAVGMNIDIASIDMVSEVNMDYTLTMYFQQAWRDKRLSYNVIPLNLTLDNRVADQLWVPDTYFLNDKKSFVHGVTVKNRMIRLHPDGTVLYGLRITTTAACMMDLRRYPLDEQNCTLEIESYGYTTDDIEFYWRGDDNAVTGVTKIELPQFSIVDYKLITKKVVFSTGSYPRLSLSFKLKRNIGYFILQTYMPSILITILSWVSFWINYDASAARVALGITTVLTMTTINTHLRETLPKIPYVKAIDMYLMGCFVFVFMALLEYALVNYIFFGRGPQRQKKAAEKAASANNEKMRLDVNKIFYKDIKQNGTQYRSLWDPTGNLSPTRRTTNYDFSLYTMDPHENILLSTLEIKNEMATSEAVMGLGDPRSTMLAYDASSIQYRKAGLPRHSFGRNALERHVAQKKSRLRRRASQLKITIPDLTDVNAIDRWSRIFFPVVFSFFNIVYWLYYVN
Sequence of human recombinant GABAA receptor α3β2γ2 (P18507 40-475): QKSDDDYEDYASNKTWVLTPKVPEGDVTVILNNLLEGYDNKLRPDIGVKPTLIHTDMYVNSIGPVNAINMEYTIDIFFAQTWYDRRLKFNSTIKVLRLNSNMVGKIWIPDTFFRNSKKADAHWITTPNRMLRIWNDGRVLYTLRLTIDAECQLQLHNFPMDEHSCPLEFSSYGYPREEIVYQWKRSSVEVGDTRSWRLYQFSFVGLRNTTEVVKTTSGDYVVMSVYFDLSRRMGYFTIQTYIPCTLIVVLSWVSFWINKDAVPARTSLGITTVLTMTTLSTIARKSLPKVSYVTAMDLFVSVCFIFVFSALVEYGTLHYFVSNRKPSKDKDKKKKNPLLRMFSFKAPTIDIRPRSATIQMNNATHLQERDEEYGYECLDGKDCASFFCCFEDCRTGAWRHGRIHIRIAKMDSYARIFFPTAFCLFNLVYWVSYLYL
Sequence of recombinant human GABAARs (α1β2γ2) (P14867 28-456): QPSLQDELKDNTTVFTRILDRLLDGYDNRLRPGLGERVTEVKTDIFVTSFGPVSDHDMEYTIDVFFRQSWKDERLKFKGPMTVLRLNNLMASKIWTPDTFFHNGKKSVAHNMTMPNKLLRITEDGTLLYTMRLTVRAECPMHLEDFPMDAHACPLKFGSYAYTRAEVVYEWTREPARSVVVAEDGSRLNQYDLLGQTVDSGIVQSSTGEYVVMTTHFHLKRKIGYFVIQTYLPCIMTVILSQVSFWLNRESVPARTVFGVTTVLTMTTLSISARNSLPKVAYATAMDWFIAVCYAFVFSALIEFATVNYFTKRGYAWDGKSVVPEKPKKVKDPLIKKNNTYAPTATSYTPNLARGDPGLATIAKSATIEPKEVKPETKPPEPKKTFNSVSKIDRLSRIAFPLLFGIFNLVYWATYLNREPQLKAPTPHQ
Sequence of recombinant human GABAARs (α1β2γ2) (P47870 25-512 partner limits assumed): as the sequence (P47870 25-512 partner limits assumed) above
Sequence of recombinant human GABAARs (α1β2γ2) (P18507 40-475): as the sequence (P18507 40-475) above
Sequence of human recombinant GABAA receptor α1β2γ2 (P14867 28-456): as the sequence (P14867 28-456) above
Sequence of human recombinant GABAA receptor α1β2γ2 (P47870 25-512 partner limits assumed): as the sequence (P47870 25-512 partner limits assumed) above
Sequence of human recombinant GABAA receptor α1β2γ2 (P18507 40-475): as the sequence (P18507 40-475) above
Sequence of human recombinant GABAA receptor α2β2γ2 (P47869 29-451): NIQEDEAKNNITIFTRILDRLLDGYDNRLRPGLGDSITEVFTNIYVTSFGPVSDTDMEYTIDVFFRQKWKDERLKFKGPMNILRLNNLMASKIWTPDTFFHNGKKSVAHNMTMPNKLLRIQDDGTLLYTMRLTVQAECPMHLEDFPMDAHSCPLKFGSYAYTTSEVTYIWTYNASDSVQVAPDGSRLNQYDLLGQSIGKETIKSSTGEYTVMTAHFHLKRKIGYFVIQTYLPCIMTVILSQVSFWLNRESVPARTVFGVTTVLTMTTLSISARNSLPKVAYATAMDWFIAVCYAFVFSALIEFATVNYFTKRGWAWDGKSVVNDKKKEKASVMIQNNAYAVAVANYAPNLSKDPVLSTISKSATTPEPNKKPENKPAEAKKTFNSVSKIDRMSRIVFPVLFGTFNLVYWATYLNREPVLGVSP
Sequence of human recombinant GABAA receptor α2β2γ2 (P47870 25-512 partner limits assumed): as the sequence (P47870 25-512 partner limits assumed) above
Sequence of human recombinant GABAA receptor α2β2γ2 (P18507 40-475): as the sequence (P18507 40-475) above
Sequence of human recombinant GABAA receptor α4β2γ2 (P48169 36-554): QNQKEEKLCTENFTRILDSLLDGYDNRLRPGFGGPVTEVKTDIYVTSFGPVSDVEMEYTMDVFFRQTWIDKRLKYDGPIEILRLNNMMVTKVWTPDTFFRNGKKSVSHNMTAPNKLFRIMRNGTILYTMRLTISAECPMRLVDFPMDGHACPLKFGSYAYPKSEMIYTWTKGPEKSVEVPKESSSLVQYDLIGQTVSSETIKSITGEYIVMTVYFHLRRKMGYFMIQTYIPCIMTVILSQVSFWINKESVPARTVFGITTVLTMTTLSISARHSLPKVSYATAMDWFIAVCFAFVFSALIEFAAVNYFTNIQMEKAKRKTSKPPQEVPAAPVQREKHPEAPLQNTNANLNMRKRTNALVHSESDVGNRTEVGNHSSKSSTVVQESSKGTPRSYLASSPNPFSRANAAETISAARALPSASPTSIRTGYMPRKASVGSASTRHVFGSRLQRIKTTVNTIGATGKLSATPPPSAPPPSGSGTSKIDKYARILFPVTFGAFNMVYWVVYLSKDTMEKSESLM
Sequence of human recombinant GABAA receptor α4β2γ2 (P47870 25-512 partner limits assumed): as the sequence (P47870 25-512 partner limits assumed) above
Sequence of human recombinant GABAA receptor α4β2γ2 (P18507 40-475): as the sequence (P18507 40-475) above
Sequence of human recombinant GABAA receptor α5β2γ2 (P31644 32-462): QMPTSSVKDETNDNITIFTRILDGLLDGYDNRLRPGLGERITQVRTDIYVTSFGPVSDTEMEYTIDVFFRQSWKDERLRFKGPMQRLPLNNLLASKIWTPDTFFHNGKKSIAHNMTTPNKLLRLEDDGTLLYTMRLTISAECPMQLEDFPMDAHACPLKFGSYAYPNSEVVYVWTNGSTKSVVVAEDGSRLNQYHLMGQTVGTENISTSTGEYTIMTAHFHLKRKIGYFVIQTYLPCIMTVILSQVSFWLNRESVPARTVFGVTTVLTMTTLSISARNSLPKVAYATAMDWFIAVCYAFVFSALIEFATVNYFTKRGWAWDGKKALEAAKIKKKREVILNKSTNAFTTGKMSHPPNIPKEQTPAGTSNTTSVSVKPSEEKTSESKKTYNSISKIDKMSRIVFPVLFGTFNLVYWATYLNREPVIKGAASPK
Sequence of human recombinant GABAA receptor α5β2γ2 (P47870 25-512 partner limits assumed): as the sequence (P47870 25-512 partner limits assumed) above
Sequence of human recombinant GABAA receptor α5β2γ2 (P18507 40-475): as the sequence (P18507 40-475) above

## COCc1c(C(=O)OC(C)C)ncc2[nH]c3ccc(OCc4ccccc4)cc3c12 [Abecarnil]
[1]
  Clinical efficacy / tolerance development: without development of tolerance

## CN1C(=O)CC(=O)N(c2ccccc2)c2cc(Cl)ccc21 [Clobazam]
[2]
  Seizure control / tolerance development: sustained seizure control

## COCc1nn2c(CN3C[C@@H](CC(F)(F)Cl)CC3=O)c(C(F)(F)F)nc2s1 [Padsevonil, (4R)‐4‐(2‐chloro‐2,2‐difluoroethyl)‐1‐{[2‐(methoxymethyl)‐6‐(trifluoromethyl)imidazo[2,1‐b][1,3,4]thiadiazol‐5‐yl]methyl}pyrrolidin‐2‐one]
[3]
  pKi SV2C: 8.5
[4]
  EC50: 2090 ± 227 nM
  Function relative efficacy, normalized toward chlordiazepoxide (10 µmol/L): 56 ± 6 (n = 18) ^b %
[4]; listed as padsevonil
  Function relative efficacy, normalized toward chlordiazepoxide (10 µmol/L): 56%
[5]
  Clinical efficacy: robust efficacy
[6]
  Tolerance: increase of PTZ seizure threshold after acute versus repeated dosing: tolerance was not developed
[7]
  pKi benzodiazepine (BZD) binding site: 6.4
[8]
  EC50: 295 nM
  Function relative efficacy, normalized toward chlordiazepoxide (10 µmol/L): 60 ± 6%
[8]; listed as padsevonil
  Function relative efficacy, normalized toward chlordiazepoxide (10 µmol/L): 60%
[8]; TEVC, oocytes, α1/α5 versus α2/α3
  Higher potency for receptors with α1 or α5 subunits than for those with α2 or α3 subunits: approximately sixfold
[9]
  EC50: 138 ± 29 nM
  Cl− currents evoked in the absence of GABA: did not elicit
[9]; GABA 30 µmol/L (EC90), data not shown
  Effect on maximal activation of the receptor: does not overstimulate the receptor
[9]; GABA at EC20 set to 100%, patch clamp, human α1β2γ2 in CHO
  Potentiation of the GABA (agonist) response: 167%
[9]; GABA EC20, patch clamp, same cell
  Function relative efficacy, normalized toward zolpidem (1 µmol/L): 41 ± 4%
[9]; GABA EC20, patch clamp, same cell, listed as padsevonil
  Function relative efficacy, normalized toward zolpidem (1 µmol/L): 41%
[9]; Padsevonil 30 µmol/L, GABA EC20, patch clamp, same cell
  Relative efficacy, GABA EC20 response as % of that of zolpidem (1 µmol/L): 35%
[9]; listed as padsevonil
  Cl− currents evoked in the absence of GABA: did not evoke
[10]
  Potentiation of the GABA (EC20) response on α4β2γ2 receptors: did not potentiate; also recorded: does not activate
[10]; listed as padsevonil
  Potentiation of the GABA (EC20) response on α4β2γ2 receptors: no activity was observed
[10]; α4β2γ2 in Xenopus oocytes
  Function EC50, potentiation of GABA EC20: No potentiation
[11]; in vivo, mice
  SV2A occupancy ED50: 0.2 mg/kg
[11]; nonclinical studies
  SV2A occupancy at doses highly active in models of drug-resistant epilepsy: > 95%
[12]
  pKi SV2B: 7.9
[13]; in vivo, mice
  BZD site occupancy ED50: 36 mg/kg
[13]; nonclinical studies
  Occupancy on GABAARs at doses highly active in models of drug-resistant epilepsy: < 20%
[14]
  EC50: 1740 ± 258 nM
  Function relative efficacy, normalized toward chlordiazepoxide (10 µmol/L): 26 ± 4 (n = 13) ^b %
[14]; listed as padsevonil
  Function relative efficacy, normalized toward chlordiazepoxide (10 µmol/L): 26%
[15]
  EC50: 281 ± 73 nM
  Function relative efficacy, normalized toward chlordiazepoxide (10 µmol/L): 41 ± 10 (n = 10) ^b %
[15]; listed as padsevonil
  Function relative efficacy, normalized toward chlordiazepoxide (10 µmol/L): 41%
[16]
  pEC50, potentiation of neuronal GABAAR activity: 6.68
[17]; compared with LEV and BRV
  Dissociation kinetics from SV2A: significantly slower dissociation kinetics
[17]; radioligand displacement
  Affinity for SV2A relative to LEV: ~2000 fold
  Affinity for SV2A relative to brivaracetam (BRV): approximately 100 fold
  pKi SV2A: 8.5

## CCOC(=O)c1ncn2c1CN(C)C(=O)c1cc(N=[N+]=[N-])ccc1-2 [Ro 15‐4513, reference compound]
[10]
  Potentiation of the GABA (EC20) response on α4β2γ2 receptors: potentiated

## Cc1ccc(-c2nc3ccc(C)cn3c2CC(=O)N(C)C)cc1 [zolpidem, Zolpidem, reference compound]
[10]
  Potentiation of the GABA (EC20) response on α4β2γ2 receptors: insensitive
